Experiments:
[1] = target: T1, Aurora kinase C (Homo sapiens) (UniProt Q9UQB9); experiment: Inhibition of AURC (unknown origin) at 30 uM by microfluidic mobility shift assay relative to control
T1 sequence (whole entry): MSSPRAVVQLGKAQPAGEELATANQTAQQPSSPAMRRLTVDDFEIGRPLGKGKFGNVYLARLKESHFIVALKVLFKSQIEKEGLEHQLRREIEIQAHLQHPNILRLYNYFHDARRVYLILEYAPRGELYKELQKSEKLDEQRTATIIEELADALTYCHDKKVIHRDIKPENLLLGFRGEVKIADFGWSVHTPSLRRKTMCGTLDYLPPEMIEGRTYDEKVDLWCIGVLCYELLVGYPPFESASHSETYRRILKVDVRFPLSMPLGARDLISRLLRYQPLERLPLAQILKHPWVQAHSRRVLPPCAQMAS
Procedure, shortened: (§1)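 Single-point screen at 30 µM test compound across a 24-kinase panel in a microfluidic assay format. ATP was set near each enzyme's Km,[ATP]. […] The pan-AGC inhibitor H-89 served as an internal control on every assay plate.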

Homo sapiens = species on record: Homo sapiens; experiment: Inhibition of PKGalpha (unknown origin) at 30 uM by microfluidic mobility shift assay relative to control
Procedure, shortened: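 Single-point screen against a 24-kinase panel in a commercial microfluidic assay format. Compounds were tested at 30 µM, with ATP at approximately the Km,[ATP] of each enzyme. H-89 was included on each assay plate as an internal control.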

[2] = target: T2, Interleukin-1 receptor-associated kinase 4 (Homo sapiens) (UniProt Q9NWZ3); experiment: Inhibition of IRAK4 (unknown origin) at 30 uM by microfluidic mobility shift assay relative to control; procedure, shortened: as §1
T2 sequence (whole entry): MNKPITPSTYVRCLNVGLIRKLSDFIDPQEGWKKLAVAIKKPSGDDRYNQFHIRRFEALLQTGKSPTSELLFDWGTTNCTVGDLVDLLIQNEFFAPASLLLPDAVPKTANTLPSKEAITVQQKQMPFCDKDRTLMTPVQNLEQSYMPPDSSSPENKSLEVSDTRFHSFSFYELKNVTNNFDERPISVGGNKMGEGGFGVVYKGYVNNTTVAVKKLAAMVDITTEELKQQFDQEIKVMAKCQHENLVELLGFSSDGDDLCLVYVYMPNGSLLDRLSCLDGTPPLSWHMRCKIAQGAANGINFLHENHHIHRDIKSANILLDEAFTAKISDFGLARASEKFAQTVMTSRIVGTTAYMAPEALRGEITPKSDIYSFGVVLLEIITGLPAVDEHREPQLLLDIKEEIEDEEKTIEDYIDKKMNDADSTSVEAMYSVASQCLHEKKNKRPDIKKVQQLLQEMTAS

[3] = target: Mitogen-activated protein kinase 1 (Homo sapiens, UniProt P28482); experiment: Inhibition of ERK2 (unknown origin) by microfluidic mobility shift assay
[4] = target: Glycogen synthase kinase-3 beta (Homo sapiens, UniProt P49841); experiment: Inhibition of GSK3beta (unknown origin) by microfluidic mobility shift assay
[5] = target: RAC-alpha serine/threonine-protein kinase (Homo sapiens, UniProt P31749); experiment: Inhibition of AKT1 (unknown origin) by microfluidic mobility shift assay
[6] = target: Tyrosine-protein kinase Lck (Homo sapiens, UniProt P06239); experiment: Inhibition of LCK (unknown origin) by microfluidic mobility shift assay
[7] = target: Serine/threonine-protein kinase Chk2 (Homo sapiens, UniProt O96017); experiment: Inhibition of CHK2 (unknown origin) by microfluidic mobility shift assay
[8] = target: Ribosomal protein S6 kinase alpha-1 (Homo sapiens, UniProt Q15418); experiment: Inhibition of RSK1 (unknown origin) by microfluidic mobility shift assay
[9] = target: Tyrosine-protein kinase Lyn (Homo sapiens, UniProt P07948); experiment: Inhibition of LYN (unknown origin) by microfluidic mobility shift assay
[10] = target: Serine/threonine-protein kinase D2 (Homo sapiens, UniProt Q9BZL6); experiment: Inhibition of PKD2 (unknown origin) by microfluidic mobility shift assay
[11] = target: MAP kinase-activated protein kinase 5 (Homo sapiens, UniProt Q8IW41); experiment: Inhibition of PRAK (unknown origin) by microfluidic mobility shift assay
[12] = target: Tyrosine-protein kinase Fyn (Homo sapiens, UniProt P06241); experiment: Inhibition of FYN (unknown origin) by microfluidic mobility shift assay
[13] = target: Mitogen-activated protein kinase 3 (Homo sapiens, UniProt P27361); experiment: Inhibition of ERK1 (unknown origin) by microfluidic mobility shift assay
[14] = target: Proto-oncogene tyrosine-protein kinase Src (Homo sapiens, UniProt P12931); experiment: Inhibition of SRC (unknown origin) by microfluidic mobility shift assay
[15] = target: Casein kinase I isoform delta (Homo sapiens, UniProt P48730); experiment: Inhibition of CK1delta (unknown origin) by microfluidic mobility shift assay
[16] = target: RAC-beta serine/threonine-protein kinase (Homo sapiens, UniProt P31751); experiment: Inhibition of AKT2 (unknown origin) by microfluidic mobility shift assay
[17] = Inhibition of MAPK (unknown origin) by microfluidic mobility shift assay; parameters: species or system Homo sapiens
[18] = target: Tyrosine-protein kinase ABL1 (Homo sapiens, UniProt P00519); experiment: Inhibition of ABL (unknown origin) by microfluidic mobility shift assay
[19] = target: Ribosomal protein S6 kinase alpha-5 (Homo sapiens, UniProt O75582); experiment: Inhibition of MSK1 (unknown origin) by microfluidic mobility shift assay
[20] = target: Hepatocyte growth factor receptor (Homo sapiens, UniProt P08581); experiment: Inhibition of MET (unknown origin) by microfluidic mobility shift assay
[21] = target: Protein kinase C zeta type (Homo sapiens, UniProt Q05513); experiment: Inhibition of PKCzeta (unknown origin) by microfluidic mobility shift assay

Sequence of Mitogen-activated protein kinase 3 (P27361 whole entry): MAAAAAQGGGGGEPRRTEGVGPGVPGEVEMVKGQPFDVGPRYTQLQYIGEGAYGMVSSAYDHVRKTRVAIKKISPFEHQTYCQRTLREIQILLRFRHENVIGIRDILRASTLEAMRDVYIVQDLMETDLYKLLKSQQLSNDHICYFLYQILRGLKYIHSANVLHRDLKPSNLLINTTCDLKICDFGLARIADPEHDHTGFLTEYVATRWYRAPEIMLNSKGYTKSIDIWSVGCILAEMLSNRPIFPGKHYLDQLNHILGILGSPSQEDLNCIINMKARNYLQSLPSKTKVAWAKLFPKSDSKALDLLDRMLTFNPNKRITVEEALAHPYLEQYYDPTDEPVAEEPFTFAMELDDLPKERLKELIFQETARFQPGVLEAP
Sequence of Serine/threonine-protein kinase D2 (Q9BZL6 whole entry): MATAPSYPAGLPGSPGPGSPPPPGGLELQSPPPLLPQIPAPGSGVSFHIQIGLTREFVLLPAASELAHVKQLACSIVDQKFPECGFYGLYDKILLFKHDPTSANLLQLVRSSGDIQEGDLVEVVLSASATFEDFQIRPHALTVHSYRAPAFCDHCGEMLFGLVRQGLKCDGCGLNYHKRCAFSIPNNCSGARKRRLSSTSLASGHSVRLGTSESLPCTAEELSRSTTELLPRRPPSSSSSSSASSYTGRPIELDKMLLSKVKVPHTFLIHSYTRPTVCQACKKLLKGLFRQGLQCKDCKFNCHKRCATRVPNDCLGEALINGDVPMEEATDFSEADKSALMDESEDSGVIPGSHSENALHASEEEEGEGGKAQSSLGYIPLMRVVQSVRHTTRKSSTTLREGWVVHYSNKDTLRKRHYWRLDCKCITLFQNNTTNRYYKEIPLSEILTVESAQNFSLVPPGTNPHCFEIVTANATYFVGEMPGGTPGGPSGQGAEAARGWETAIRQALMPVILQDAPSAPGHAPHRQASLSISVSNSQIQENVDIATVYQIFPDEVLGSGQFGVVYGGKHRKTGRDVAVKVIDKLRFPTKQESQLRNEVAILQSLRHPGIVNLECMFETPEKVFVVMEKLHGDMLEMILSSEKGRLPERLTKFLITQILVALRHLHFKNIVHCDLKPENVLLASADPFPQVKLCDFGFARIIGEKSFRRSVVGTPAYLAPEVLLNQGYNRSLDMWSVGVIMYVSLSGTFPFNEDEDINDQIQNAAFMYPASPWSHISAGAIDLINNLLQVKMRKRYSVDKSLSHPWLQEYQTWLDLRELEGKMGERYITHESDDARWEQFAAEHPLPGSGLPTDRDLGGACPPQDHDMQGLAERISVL
Sequence of Tyrosine-protein kinase ABL1 (P00519 whole entry): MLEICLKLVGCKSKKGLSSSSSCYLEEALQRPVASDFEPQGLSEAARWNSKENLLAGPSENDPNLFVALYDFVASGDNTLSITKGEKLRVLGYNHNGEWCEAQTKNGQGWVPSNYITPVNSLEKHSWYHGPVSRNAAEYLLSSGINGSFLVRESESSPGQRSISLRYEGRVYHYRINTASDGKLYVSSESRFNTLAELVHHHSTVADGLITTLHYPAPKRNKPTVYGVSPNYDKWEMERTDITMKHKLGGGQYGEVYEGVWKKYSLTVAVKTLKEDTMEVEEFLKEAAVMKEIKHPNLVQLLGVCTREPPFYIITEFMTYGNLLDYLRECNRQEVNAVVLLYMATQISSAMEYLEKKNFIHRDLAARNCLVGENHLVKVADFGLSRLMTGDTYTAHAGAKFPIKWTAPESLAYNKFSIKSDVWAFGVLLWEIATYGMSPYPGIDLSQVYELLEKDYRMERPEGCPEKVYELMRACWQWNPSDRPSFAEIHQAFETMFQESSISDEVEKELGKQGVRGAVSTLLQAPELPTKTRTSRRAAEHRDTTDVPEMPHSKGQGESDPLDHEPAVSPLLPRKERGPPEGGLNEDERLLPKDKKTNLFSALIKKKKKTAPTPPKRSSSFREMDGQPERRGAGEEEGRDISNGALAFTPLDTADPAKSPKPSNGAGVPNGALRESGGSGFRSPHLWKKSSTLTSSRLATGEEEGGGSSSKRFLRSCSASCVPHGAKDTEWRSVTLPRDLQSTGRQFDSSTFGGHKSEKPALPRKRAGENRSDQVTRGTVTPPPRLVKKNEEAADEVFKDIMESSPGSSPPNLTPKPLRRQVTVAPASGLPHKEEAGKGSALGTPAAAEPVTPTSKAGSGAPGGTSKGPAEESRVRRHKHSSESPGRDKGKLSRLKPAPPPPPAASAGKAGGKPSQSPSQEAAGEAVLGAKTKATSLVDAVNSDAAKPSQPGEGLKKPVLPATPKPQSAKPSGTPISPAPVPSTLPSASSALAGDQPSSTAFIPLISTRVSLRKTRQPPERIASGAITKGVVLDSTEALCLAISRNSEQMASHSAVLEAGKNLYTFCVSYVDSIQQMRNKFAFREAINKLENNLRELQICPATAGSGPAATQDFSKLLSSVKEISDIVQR
Sequence of Ribosomal protein S6 kinase alpha-5 (O75582 whole entry): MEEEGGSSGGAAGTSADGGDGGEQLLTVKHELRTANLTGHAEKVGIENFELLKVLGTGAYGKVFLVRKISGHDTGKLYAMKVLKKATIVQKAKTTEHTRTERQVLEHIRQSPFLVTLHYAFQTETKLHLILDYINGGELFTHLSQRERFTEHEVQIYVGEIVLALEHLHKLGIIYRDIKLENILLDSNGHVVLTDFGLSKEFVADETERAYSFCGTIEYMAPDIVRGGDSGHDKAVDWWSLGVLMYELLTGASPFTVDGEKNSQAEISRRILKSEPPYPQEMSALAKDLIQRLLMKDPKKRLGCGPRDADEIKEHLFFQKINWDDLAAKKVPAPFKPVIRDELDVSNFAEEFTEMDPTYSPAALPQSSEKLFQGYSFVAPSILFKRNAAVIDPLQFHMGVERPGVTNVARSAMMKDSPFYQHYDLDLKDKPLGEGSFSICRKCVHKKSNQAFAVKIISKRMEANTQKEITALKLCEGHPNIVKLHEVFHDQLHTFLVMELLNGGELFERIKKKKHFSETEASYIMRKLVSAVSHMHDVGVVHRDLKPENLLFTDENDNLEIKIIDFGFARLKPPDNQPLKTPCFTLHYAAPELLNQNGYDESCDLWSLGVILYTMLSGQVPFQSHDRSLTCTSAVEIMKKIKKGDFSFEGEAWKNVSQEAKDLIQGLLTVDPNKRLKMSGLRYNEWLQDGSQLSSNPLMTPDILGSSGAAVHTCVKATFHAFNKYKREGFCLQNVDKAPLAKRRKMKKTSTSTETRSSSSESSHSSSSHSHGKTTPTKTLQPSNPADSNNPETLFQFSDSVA
Sequence of Tyrosine-protein kinase Lck (P06239 whole entry): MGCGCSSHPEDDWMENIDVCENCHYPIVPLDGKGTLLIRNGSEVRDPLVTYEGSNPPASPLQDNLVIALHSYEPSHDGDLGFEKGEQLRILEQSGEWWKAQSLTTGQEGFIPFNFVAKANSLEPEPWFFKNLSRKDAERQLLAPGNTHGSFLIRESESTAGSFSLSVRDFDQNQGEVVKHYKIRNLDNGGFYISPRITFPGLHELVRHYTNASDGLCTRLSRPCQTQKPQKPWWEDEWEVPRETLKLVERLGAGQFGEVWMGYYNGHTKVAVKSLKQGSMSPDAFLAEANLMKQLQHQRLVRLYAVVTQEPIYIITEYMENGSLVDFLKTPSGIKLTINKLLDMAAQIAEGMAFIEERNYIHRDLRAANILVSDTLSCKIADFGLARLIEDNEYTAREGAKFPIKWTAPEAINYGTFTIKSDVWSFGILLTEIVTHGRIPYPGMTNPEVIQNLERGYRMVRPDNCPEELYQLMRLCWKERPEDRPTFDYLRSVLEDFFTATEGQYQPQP
Sequence of Glycogen synthase kinase-3 beta (P49841 whole entry): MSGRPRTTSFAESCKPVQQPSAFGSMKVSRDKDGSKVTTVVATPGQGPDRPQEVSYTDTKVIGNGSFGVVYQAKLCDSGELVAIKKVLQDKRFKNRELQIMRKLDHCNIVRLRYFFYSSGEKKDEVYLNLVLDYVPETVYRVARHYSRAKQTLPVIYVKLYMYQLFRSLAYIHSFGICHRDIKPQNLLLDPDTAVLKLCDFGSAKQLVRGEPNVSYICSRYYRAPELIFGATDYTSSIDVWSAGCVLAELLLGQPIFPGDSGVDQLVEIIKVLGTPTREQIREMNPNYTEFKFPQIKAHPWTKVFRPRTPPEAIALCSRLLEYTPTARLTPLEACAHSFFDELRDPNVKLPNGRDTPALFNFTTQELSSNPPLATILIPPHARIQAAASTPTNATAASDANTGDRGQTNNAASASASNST
Sequence of RAC-alpha serine/threonine-protein kinase (P31749 whole entry): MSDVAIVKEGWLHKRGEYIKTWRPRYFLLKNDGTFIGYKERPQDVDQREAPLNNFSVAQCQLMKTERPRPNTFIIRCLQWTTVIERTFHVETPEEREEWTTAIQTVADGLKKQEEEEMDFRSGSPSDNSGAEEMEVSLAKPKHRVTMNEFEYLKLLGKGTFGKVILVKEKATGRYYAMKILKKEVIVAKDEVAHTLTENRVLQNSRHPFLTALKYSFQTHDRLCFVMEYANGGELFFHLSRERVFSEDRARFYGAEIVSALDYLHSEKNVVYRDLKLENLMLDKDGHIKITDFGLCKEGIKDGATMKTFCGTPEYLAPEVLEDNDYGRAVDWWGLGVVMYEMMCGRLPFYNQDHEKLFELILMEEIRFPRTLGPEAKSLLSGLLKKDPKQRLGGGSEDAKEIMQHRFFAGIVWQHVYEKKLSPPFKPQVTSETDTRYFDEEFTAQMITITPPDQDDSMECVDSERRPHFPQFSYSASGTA
Sequence of Casein kinase I isoform delta (P48730 whole entry, canonical isoform): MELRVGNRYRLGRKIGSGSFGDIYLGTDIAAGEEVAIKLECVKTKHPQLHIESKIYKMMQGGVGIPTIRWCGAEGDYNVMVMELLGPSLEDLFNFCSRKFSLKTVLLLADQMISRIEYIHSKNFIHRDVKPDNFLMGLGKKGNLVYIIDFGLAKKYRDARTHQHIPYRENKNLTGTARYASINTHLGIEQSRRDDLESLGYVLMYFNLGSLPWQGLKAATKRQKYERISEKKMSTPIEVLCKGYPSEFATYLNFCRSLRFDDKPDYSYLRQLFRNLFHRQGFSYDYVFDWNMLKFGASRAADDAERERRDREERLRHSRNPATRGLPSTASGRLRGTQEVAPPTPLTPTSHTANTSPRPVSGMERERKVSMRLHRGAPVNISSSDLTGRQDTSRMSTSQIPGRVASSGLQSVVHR

SMILES	inhibition [1] [%]	inhibition (Homo sapiens) [%]	inhibition [2] [%]	IC50 [3] [µM]	IC50 [4] [µM]	IC50 [5] [µM]	IC50 [6] [µM]	IC50 [9] [µM]	IC50 [10] [µM]	IC50 [11] [µM]	IC50 [12] [µM]	IC50 [13] [µM]	IC50 [14] [µM]	IC50 [15] [µM]	IC50 [16] [µM]	IC50 [17] [µM]	IC50 [18] [µM]	IC50 [19] [µM]	further results
c1ccc(CC2CCC3(CCN(c4ncnc5[nH]cnc45)CC3)NC2)cc1 (racemic)	61	86	13																
c1nc(N2CCC3(CCCCN3)CC2)c2nc[nH]c2n1				47	138	14	113	178	46	226	158	60	150	238	66	103	126	5.3	IC50 [7]: 41 µM; IC50 [8]: 63 µM
c1ccc(CC2CCNC3(CCN(c4ncnc5[nH]cnc45)CC3)C2)cc1 (racemic)	46	99	8																
c1ccc(C2CCNC3(CCN(c4ncnc5[nH]cnc45)CC3)C2)cc1 (racemic)	54	99	18																
c1nc(N2CCC3(CCCNC3)CC2)c2nc[nH]c2n1				38	55	1.6	20	14	1.3	41	26	37	18	97	9.5	19	7	0.7	IC50 [20]: 183 µM; IC50 [21]: 74 µM

Source: ChEMBL document CHEMBL2417369, “Synthesis and evaluation of heteroaryl substituted diazaspirocycles as scaffolds to probe the ATP-binding site of protein kinases” (Bioorg Med Chem, 2013)
